{"source": "ChEMBL document CHEMBL4706526", "about": "“The HIV-1 maturation inhibitor, EP39, interferes with the dynamic helix-coil equilibrium of the CA-SP1 junction of Gag” (Eur J Med Chem, 2020)", "key": {"[1]": {"test": "Binding affinity to HIV-1NL4-3 15N-labeled C-terminal domain CA-SP1-NC at A232 residue cleavage site of Gag-Pol protein harboring W184A/M185A mutant expressed in Escherichia coli by 1H-15N SOFAST-HMQC spectroscopic analysis", "design": "species or system Human immunodeficiency virus 1", "in_short": "(§1)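 300 μM 15N-labelled CA-CTD(W184A/M185A)-SP1-NC in acetate buffer (25 mM Na acetate pH 6.5, 25 mM NaCl, 0.1 mM ZnCl2, 0.1 mM 2-mercaptoethanol, 10% D2O), 303 K, 600 MHz with cryoprobe. Ligand added from ~60 mM DMSO-d6 stock; reference 1H-15N SOFAST-HMQC recorded first. Per-residue Kd from non-linear fit of chemical shift perturbation vs ligand concentration, one-site model plus linear non-specific term.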"}, "[2]": {"test": "Binding affinity to HIV-1NL4-3 15N-labeled C-terminal domain CA-SP1-NC at S236 residue cleavage site of Gag-Pol protein harboring W184A/M185A mutant expressed in Escherichia coli by 1H-15N SOFAST-HMQC spectroscopic analysis", "design": "species or system Human immunodeficiency virus 1", "in_short": "as §1"}, "[3]": {"test_system": "Human immunodeficiency virus 1", "test": "Binding affinity to HIV-1NL4-3 15N-labeled C-terminal domain CA-SP1-NC cleavage site of Gag-Pol protein harboring W184A/M185A mutant expressed in Escherichia coli assessed as change in chemical shift perturbation at CA 218 to NC 257 residues by 1H-15N SOFAST-HMQC spectroscopic analysis", "in_short": "(§2)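 1H-15N SOFAST-HMQC of 300 μM 15N-labelled CA-CTD(W184A/M185A)-SP1-NC, without and with ligand. Buffer: 25 mM Na acetate pH 6.5, 25 mM NaCl, 0.1 mM ZnCl2, 0.1 mM 2-mercaptoethanol, 10% D2O. Recorded at 303 K, 600 MHz, cryoprobe. Ligand from ~60 mM DMSO-d6 stock. Control sample held protein plus the same DMSO-d6 amount.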"}, "[4]": {"test": "Binding affinity to HIV-1NL4-3 15N-labeled C-terminal domain CA-SP1-NC at V221 residue cleavage site of Gag-Pol protein harboring W184A/M185A mutant expressed in Escherichia coli by 1H-15N SOFAST-HMQC spectroscopic analysis", "design": "species or system Human immunodeficiency virus 1", "in_short": "as §1"}, "[5]": {"test": "Binding affinity to HIV-1NL4-3 15N-labeled C-terminal domain CA-SP1-NC at T257 residue cleavage site of Gag-Pol protein harboring W184A/M185A mutant expressed in Escherichia coli by 1H-15N SOFAST-HMQC spectroscopic analysis", "design": "species or system Human immunodeficiency virus 1", "in_short": "as §1"}, "[6]": {"test": "Binding affinity to HIV-1NL4-3 15N-labeled C-terminal domain CA-SP1-NC at E233 residue cleavage site of Gag-Pol protein harboring W184A/M185A mutant expressed in Escherichia coli by 1H-15N SOFAST-HMQC spectroscopic analysis", "design": "species or system Human immunodeficiency virus 1", "in_short": "as §1"}, "[7]": {"test": "Binding affinity to HIV-1NL4-3 15N-labeled C-terminal domain CA-SP1-NC at M235 residue cleavage site of Gag-Pol protein harboring W184A/M185A mutant expressed in Escherichia coli by 1H-15N SOFAST-HMQC spectroscopic analysis", "design": "species or system Human immunodeficiency virus 1", "in_short": "as §1"}, "[8]": {"test_system": "Human immunodeficiency virus 1", "test": "Binding affinity to HIV-1NL4-3 15N-labeled C-terminal domain CA-SP1-NC cleavage site of Gag-Pol protein harboring W184A/M185A mutant expressed in Escherichia coli assessed as change in peak intensity at CA 225 to 229/NC 248 to 251 residues by NMR analysis"}, "[9]": {"test_system": "Human immunodeficiency virus 1", "test": "Binding affinity to HIV-1NL4-3 15N-labeled C-terminal domain CA-SP1-NC cleavage site of Gag-Pol protein harboring W184A/M185A mutant expressed in Escherichia coli assessed as change in resonances at CA 220/225 to 229 and Nc 248 to 253/ 256 residues by 1H-15N SOFAST-HMQC spectroscopic analysis", "in_short": "as §2"}, "[10]": {"test_system": "Human immunodeficiency virus 1", "test": "Binding affinity to HIV-1NL4-3 15N-labeled C-terminal domain CA-SP1-NC cleavage site of Gag-Pol protein harboring W184A/M185A mutant expressed in Escherichia coli assessed as change in peak intensity at CA 218 to NC 257 residues by 1H-15N SOFAST-HMQC spectroscopic analysis", "in_short": "as §2"}, "[11]": {"test": "Binding affinity to HIV-1NL4-3 15N-labeled C-terminal domain CA-SP1-NC at Q237 residue cleavage site of Gag-Pol protein harboring W184A/M185A mutant expressed in Escherichia coli by 1H-15N SOFAST-HMQC spectroscopic analysis", "design": "species or system Human immunodeficiency virus 1", "in_short": "as §1"}, "[12]": {"test": "Binding affinity to HIV-1NL4-3 15N-labeled C-terminal domain CA-SP1-NC at L231 residue cleavage site of Gag-Pol protein harboring W184A/M185A mutant expressed in Escherichia coli by 1H-15N SOFAST-HMQC spectroscopic analysis", "design": "species or system Human immunodeficiency virus 1", "in_short": "as §1"}, "[13]": {"test_system": "Human immunodeficiency virus 1", "test": "Binding affinity to HIV-1NL4-3 15N-labeled C-terminal domain CA-SP1-NC cleavage site of Gag-Pol protein harboring W184A/M185A mutant expressed in Escherichia coli assessed as HetNOE value at SP1 T239 residues by NMR analysis (reference value: -0.324No_unit)"}, "[14]": {"test": "Binding affinity to HIV-1NL4-3 15N-labeled C-terminal domain CA-SP1-NC at V238 residue cleavage site of Gag-Pol protein harboring W184A/M185A mutant expressed in Escherichia coli by 1H-15N SOFAST-HMQC spectroscopic analysis", "design": "species or system Human immunodeficiency virus 1", "in_short": "as §1"}, "[15]": {"test": "Binding affinity to HIV-1NL4-3 15N-labeled C-terminal domain CA-SP1-NC at T239 residue cleavage site of Gag-Pol protein harboring W184A/M185A mutant expressed in Escherichia coli by 1H-15N SOFAST-HMQC spectroscopic analysis", "design": "species or system Human immunodeficiency virus 1", "in_short": "as §1"}, "[16]": {"test_system": "Human immunodeficiency virus 1", "test": "Binding affinity to HIV-1NL4-3 15N-labeled C-terminal domain CA-SP1-NC cleavage site of Gag-Pol protein harboring W184A/M185A mutant expressed in Escherichia coli assessed as formation of QVT motif at SP1 232 to 239 residues by NMR analysis"}}, "note": "Active and inactive are the calls of the source. The rule behind the calls is not given here.", "data": [{"smiles": "C=C(C)[C@@H]1CC[C@]2(C(=O)NCCN)CC[C@]3(C)[C@@H](CC[C@@H]4[C@@]5(C)CC[C@H](OC(=O)CC(C)(C)C(=O)O)C(C)(C)[C@@H]5CC[C@]43C)[C@@H]12", "values": [{"measurement": "Kd", "setting": "[1]", "result": 692, "unit": "µM"}, {"measurement": "Kd", "setting": "[2]", "result": 180, "unit": "µM"}, {"measurement": "Activity", "setting": "[3]", "result": "Active"}, {"measurement": "Kd", "setting": "[4]", "result": 670, "unit": "µM"}, {"measurement": "Kd", "setting": "[5]", "result": 308, "unit": "µM"}, {"measurement": "Kd", "setting": "[6]", "result": 237, "unit": "µM"}, {"measurement": "Kd", "setting": "[7]", "result": 235, "unit": "µM"}, {"measurement": "Activity", "setting": "[8]", "result": "Active"}, {"measurement": "Activity", "setting": "[9]", "result": "Active"}, {"measurement": "Activity", "setting": "[10]", "result": "Active"}, {"measurement": "Kd", "setting": "[11]", "result": 154, "unit": "µM"}, {"measurement": "Kd", "setting": "[12]", "result": 678, "unit": "µM"}, {"measurement": "Activity", "setting": "[13]", "result": -0.164}, {"measurement": "Kd", "setting": "[14]", "result": 204, "unit": "µM"}, {"measurement": "Kd", "setting": "[15]", "result": 52.5, "unit": "µM"}, {"measurement": "Activity", "setting": "[16]", "result": "Active"}]}]}
